Sampled rows, rich in hits. Any-hit rate of the full collection: about 3.9%.
Jurkat NFkB inh = inhibitors of induced NF-kB luciferase reporter, primary screen, TCR NF-kB activation inhibitor project, cell-based, luminescence, uHTS | Jurkat, PMA/ionomycin-induced NF-kB luciferase reporter | inhibition, % at 4 µM | 330,000 tested, 0.53% active | AID 435003, 2010; in the data active = inhibition above about 50%
UPR XBP1 act = activators of adaptive XBP1 UPR arm, primary screen, cell-based, CHO-XBP1 luciferase reporter, luminescence, uHTS; activation, % at 20 µM; AID 463104, 2010; IRE1-XBP1 UPR activation; percent of tunicamycin response, DMSO as zero; 330,000 tested, 0.33% active;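 active = versus positive control, 20 µM dose yields 30% or more activation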;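 note: 100% = tunicamycin at 10 µg/mL and 0% = DMSO only wells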
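Assay system: IRE1-XBP1 luciferase reporter CHO line. Input: 1000 cells/well. Buffer or medium: F12 with 10% serum. Doses: 20 µM, 1% DMSO. Times: overnight seeding at 37 °C, 6 h compound treatment at 37 °C. Technique: Steady-Glo luciferase glow luminescence, 10 min after reagent addition.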
697 NFkB inh = inhibitors of PMA/ionomycin-induced NF-kB reporter, 697 cells, primary screen, B-cell NF-kB inhibitor project, cell-based, luminescence, uHTS | 330,000 tested, 0.33% active | inhibition, % at 4 µM | 697 B-cell NF-kB luciferase reporter, 16 h; in the data active = inhibition above about 35%
UPR CHOP act = activators of apoptotic CHOP UPR arm, primary screen, cell-based, CHO-CHOP luciferase reporter, luminescence, uHTS; UPR activation; percent of tunicamycin response over DMSO baseline; activation, % at 10 µM; 330,000 tested, 0.34% active;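 active = at 10 µM dose, activation of 40% or more, normalized to positive control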;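 note: 100% = tunicamycin at 10 µg/mL and 0% = DMSO alone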
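Evaluation: % reporter activation, DMSO baseline versus tunicamycin full activation; System: CHO-CHOP luciferase reporter cell line; Input: 500 cells/well; Incubation: 6 h compound treatment, 37 °C; Measured by: Steady-Glo luciferase luminescence; Dosing: one dose, 10 µM in 0.5% DMSO; Buffer or medium: F12 medium, 10% FBS; Benchmarks: positive tunicamycin 10 µg/mL, negative DMSO alone.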
Gli-Sufu block = Gli-Sufu pathway antagonists, primary screen, luciferase luminescence, Sufu-KO-LIGHT cells, uHTS; inhibition, % at 5 µM; Sufu-KO-LIGHT fibroblasts, Gli luciferase reporter luminescence; 340,000 tested, 0.74% active;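 active = inhibition above about 55%, limit read from the data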;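 note: 0% = DMSO-treated cells and 100% = wells with medium but no cells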
CHOP inhibitor = inhibitors of CHOP promoter induction, primary screen, cell-based, unfolded protein response, luciferase reporter; CHO-K1 CHOP-promoter luciferase, tunicamycin-induced, 15-18 h; 220,000 tested, 3.8% active; inhibition, % at 10 µM;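 active = compounds that reduced the stress-induced luciferase reporter signal by more than about 70% of percent inhibition, limit read from the data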;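 note: 0% = tunicamycin plus vehicle and 100% = wells without tunicamycin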
CHOP confirm = retest of CHOP induction inhibitors, confirmation, cell-based; 2,100 tested, 45% active; shares compounds with CHOP inhibitor; CHO-CHOP promoter luciferase reporter, tunicamycin-induced, luminescence; inhibition, % at 10 µM;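 active = mean of three repeat readings of reporter signal inhibition above a set limit, cut at about 70% in these data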;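 note: 0% = tunicamycin plus vehicle and 100% = wells lacking tunicamycin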
CHOP UPR conf = activators of apoptotic CHOP UPR arm, confirmation, cell-based, CHO-CHOP luciferase reporter, single concentration; AID 463112, 2010; activation, % at 10 µM; shares compounds with UPR CHOP act; 1,000 tested, 64% active; CHO-CHOP cells, CHOP-luciferase reporter luminescence; percent of tunicamycin response, DMSO as zero; in the data active = activation above about 33%;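 note: 0% = DMSO wells and 100% = tunicamycin 10 µg/mL wells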
XBP1 UPR conf = IRE1-XBP1 UPR arm activators, confirmation, cell-based, CHO-XBP1 luciferase reporter, luminescence, single concentration; shares compounds with UPR XBP1 act; activation, % at 20 µM; 1,000 tested, 63% active; AID 485299, 2010;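 active = reporter signal at least 30% of the positive control's activation in two or more of four replicate wells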;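 note: plate controls were DMSO negative control for no effect and tunicamycin 10 µg/mL positive control for full effect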
The depositor's hits bear a star; nt = no result given.

SMILES	Jurkat NFkB inh	UPR XBP1 act	697 NFkB inh	UPR CHOP act	Gli-Sufu block	CHOP inhibitor	CHOP confirm	CHOP UPR conf	others
CCN(CC)/C(=N\S(=O)(=O)c1ccccc1C)c1ccccc1	-1	-2	-6	1	4	nt	nt	nt
O=C(/C=C\c1cn(-c2ccccc2)nc1-c1ccccc1)Nc1nccs1	-17	106*	-7	51*	-10	108*	105*	18	XBP1 UPR conf=113*
Cc1oc(C)c2c(=O)ccc3c(c12)OC(N)=C(C#N)C3c1ccccc1 (configuration not stated)	-8	-3	-22	-2	8	13	nt	nt
COc1ccc(C(CCNCc2ccc(F)cc2)c2ccc(F)cc2)cc1 (configuration not stated)	0	48*	7	4	15	101*	105*	nt	XBP1 UPR conf=65*
CC(=O)c1cccc(NC(=S)NC(=O)c2ccc(C)cc2)c1	-106	3	-34	3	-112	-35	nt	nt
FC(F)(F)c1nnc(-c2ccccc2)nc1Sc1ccccc1	-27	22	-39	201*	-5	109*	-155	59*
CCc1ccc(-c2cc(C)no2)cc1S(=O)(=O)N1CCN(c2ccccc2OC)CC1	17	-8	-15	1	-12	nt	nt	nt
O=C(COC(=O)c1cccs1)Nc1cccc(S(=O)(=O)N2CCCCC2)c1	-5	-3	5	1	-2	nt	nt	nt
COc1ccc(OCc2n(CC(=O)OC3CC(C)CCC3C(C)C)c3ccccc3[n+]2C)cc1 (configuration not stated)	13	36*	-44	2	24	97*	95*	nt	XBP1 UPR conf=32*
CCOC(=O)C1CCCN(S(=O)(=O)c2cc(Br)cc3c2N(C(=O)CC)CC3)C1 (configuration not stated)	1	2	9	-1	-14	nt	nt	nt
Cn1nc([N+](=O)[O-])c(C(C#N)c2ccccn2)c(Cl)c1=O (configuration not stated)	-2	-4	-12	73*	3	103*	49	49*
CC(C)(C)c1cnnn1-c1ccc(C(=O)CCl)cc1	-15	-5	10	56*	-2	111*	-67	-11
CC(=O)NCc1ccc(C(=O)CCl)s1	6	-9	15	64*	15	108*	107*	-5
O=C(O)c1ccccc1C(=O)Nc1ccccc1	-3	0	2	0	1	24	nt	nt
CSc1nc(NNC=O)cc(Oc2ccc(NC(C)=O)cc2)n1	6	-2	14	-1	5	nt	nt	nt
Cc1ccc(Cn2c(SCC(=O)Nc3cc(C)on3)nc3ccccc3c2=O)cc1	-11	52*	-9	2	4	104*	124*	nt	XBP1 UPR conf=48*
CSCCC(=O)N1CCN(CC(=O)N2CCCC2)CC1	17	4	13	2	-9	nt	nt	nt
CC[C@@H](C)[C@H](NC(=O)OC(C)(C)C)c1nnc(S(=O)(=O)Cc2cc(C)ccc2C)o1	22	-16	-26	225*	1	115*	123*	100*
COc1cc(/C=C(\C#N)c2nc3ccccc3[nH]2)cc(Br)c1OCc1ccc(F)cc1	7	110*	7	1	-7	104*	84*	nt	XBP1 UPR conf=128*
Oc1ccc(/C=N/Nc2nc(N3CCCCCC3)nc(N3CCCCCC3)n2)c(O)c1	-19	39*	-19	11	-9	103*	98*	nt	XBP1 UPR conf=11
COC(=O)c1ccc(Oc2nc(C)cc(Oc3ccccc3)n2)cc1	-6	0	-22	1	0	42	nt	nt
COCCN(Cc1ccccc1)C(=O)c1ccc2c(=O)n3c(nc2c1)CCC3	2	-1	11	0	-4	nt	nt	nt
CC(=O)N[C@@H](Cc1c[nH]c2ccccc12)C(=O)NCc1ccccc1	-10	1	-12	0	nt	nt	nt	nt
O=C(Cn1ccc(NC(=O)OCc2ccccc2)nc1=O)NCCCN1CCCC1=O	-20	0	-15	0	-4	nt	nt	nt
CCCCC(=O)/C=C/n1c(=S)oc2ccccc21	0	-1	-64	120*	-18	108*	3	21
SMILES	Jurkat NFkB inh	UPR XBP1 act	697 NFkB inh	UPR CHOP act	Gli-Sufu block	CHOP inhibitor	CHOP confirm	CHOP UPR conf	others
FC(F)(F)c1nnc(-c2ccccc2)nc1Sc1ccc(Cl)cc1	-12	-6	15	84*	1	114*	119*	-1
Cc1ccc(-c2nnc(-c3ccc(NC(=O)Cc4cccs4)cc3)o2)cc1	-28	142*	-10	41*	-24	105*	102*	15	XBP1 UPR conf=52*
CC(=O)Nc1ccc(N=Nc2ccccc2)cc1	-101	2	-160	3	-90	20	nt	nt
CC(C)Cn1c2c(c(=O)[nH]c1=O)C(C(F)(F)F)(C(F)(F)F)N=C(CCC1CCCCC1)N2	5	33*	-53	12	15	102*	82*	nt	XBP1 UPR conf=38*
COc1ccc(OC)c(-c2csc(NC(=O)CN3C(=O)C4CCCCC4C3=O)n2)c1 (configuration not stated)	-9	-1	-6	0	1	nt	nt	nt
Cc1cc(NC(=O)CSc2nnc(-c3c[nH]c4ccccc34)n2-c2ccc(Cl)cc2)no1	-6	40*	-13	4	15	106*	-20	nt	XBP1 UPR conf=9
COc1ccc(NC(=O)CCCc2nc3ccccc3c(=O)[nH]2)cc1Cl	-6	-3	8	0	1	nt	nt	nt
CCn1c(=O)c(C(=O)Nc2nc3ccccc3[nH]2)c(O)c2ccccc21	13	78*	10	11	-18	nt	120*	nt	XBP1 UPR conf=14
CC(=O)O[C@H]1CC2(C)[C@@H](C[C@@H](O)[C@H]3[C@@]4(C)CC[C@@H](O)[C@@H](C)[C@@H]4CC[C@@]32C)C1=C(CCC=C(C)C)C(=O)O (some centres not stated)	nt	nt	nt	nt	nt	0	nt	nt
Cc1cc(OCC(=O)Nc2cnn(CCCC(=O)O)c2)ccc1Cl	3	-5	-3	-2	-12	nt	nt	nt
CCOC(=O)c1c2ccc(OCC(=O)N/N=C/c3ccc(C)cc3)cc2n2ccccc12	6	123*	13	158*	13	104*	114*	61*	XBP1 UPR conf=106*
